The subject of experiment [1] is Rattus norvegicus. Nature of the experiment: Reduction in 3,4-dihydroxyphenylacetic acid level in Sprague-Dawley rat striatum at 10.5 umol/kg, sc relative to saline treated control. In kind it is functional. Also noted: scale not given: the % may be the effect or the level left. The procedure, abridged:
(§1)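 Striatal DOPAC was measured by post-mortem biochemistry in rat striatum and expressed relative to saline-injected controls (n = 4). Significance was tested by Student's t test at P<0.05.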

Experiment [2] relates to Rattus norvegicus. Nature of the experiment: Reduction in spontaneous locomotor activity in Sprague-Dawley rat striatum at 10.5 umol/kg, sc relative to control. Also noted: scale not given: the % may be the effect or the level left. It is filed as functional. An outline of the steps: (§2)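 Locomotor activity was recorded in partly habituated rats from 15 to 60 min after injection, sampled at 25 Hz. It was expressed as a percentage of saline control.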

The test system of experiment [3] is Rattus norvegicus. Nature of the experiment: Reduction in amphetamine-induced locomotor activity in Sprague-Dawley rat striatum at 10.5 umol/kg, sc relative to control. Also noted: scale not given: the % may be the effect or the level left. It is filed as functional. An outline of the steps:
(§3)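 Rats were pretreated with amphetamine at 1.5 mg/kg intraperitoneally. Locomotor activity was recorded from 15 to 60 min after injection, sampled at 25 Hz, and compared with amphetamine-pretreated controls (n = 4).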

Experiment [4] has as its system Rattus norvegicus. Nature of the experiment: Reduction in spontaneous locomotor activity in Sprague-Dawley rat striatum at 100 umol/kg, sc relative to control. It is filed as functional. The arrangement: scale not given: the % may be the effect or the level left.
Experiment [5] addresses T1, D(2) dopamine receptor (Homo sapiens, UniProt P14416). Description: biochemical. In kind it is cell-based, HEK293.
The test system of experiment [6] is Rattus norvegicus. Description: Reduction in 3,4-dihydroxyphenylacetic acid level in Sprague-Dawley rat striatum at 100 umol/kg, sc relative to saline treated control. Also noted: scale not given: the % may be the effect or the level left. In kind it is functional. The procedure, abridged: (§4)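 Striatal DOPAC measured post-mortem after a single test-compound dose. Each level is expressed as a percentage of the saline-treated control, with n = 4. Significance was tested by Student's t test (P<0.05).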

Experiment [7] concerns the target T1, D(2) dopamine receptor. Nature of the experiment: biochemical. In kind it is cell-based, HEK293. The source holds these as a separate data set.
Experiment [8] concerns Rattus norvegicus. Description: Reduction in 3,4-dihydroxyphenylacetic acid level in Sprague-Dawley rat striatum at 33 umol/kg, sc relative to saline treated control. It is filed as functional. Also noted: scale not given: the % may be the effect or the level left. The procedure, abridged:
as §4

The test system of experiment [9] is Rattus norvegicus. Nature of the experiment: Reduction in spontaneous locomotor activity in Sprague-Dawley rat striatum at 33 umol/kg, sc relative to control. It is filed as functional. The arrangement: scale not given: the % may be the effect or the level left.
The test system of experiment [10] is Rattus norvegicus. Description: Reduction in amphetamine-induced locomotor activity in Sprague-Dawley rat striatum at 33 umol/kg, sc relative to control. It is filed as functional. The arrangement: scale not given: the % may be the effect or the level left. The procedure, abridged: (§5)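 Rats were pretreated with amphetamine (1.5 mg/kg intraperitoneally). Locomotor activity was recorded 15-60 min after test-compound injection, measured at 25 Hz and compared with amphetamine-pretreated controls, with n = 4.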

Experiment [11] concerns Rattus norvegicus. Nature of the experiment: Reduction in amphetamine-induced locomotor activity in Sprague-Dawley rat striatum at 100 umol/kg, sc relative to control. It is filed as functional. Also noted: scale not given: the % may be the effect or the level left. An outline of the steps: as §5
The test system of experiment [12] is Rattus norvegicus. Nature of the experiment: Reduction in spontaneous locomotor activity in Sprague-Dawley rat striatum at 117 umol/kg, sc relative to control. Also noted: scale not given: the % may be the effect or the level left. It is filed as functional.
In experiment [13] the test system is Rattus norvegicus. Description: Reduction in 3,4-dihydroxyphenylacetic acid level in Sprague-Dawley rat striatum at 117 umol/kg, sc relative to saline treated control. In kind it is functional. Also noted: scale not given: the % may be the effect or the level left. The procedure, abridged:
as §4

In experiment [14] the test system is Rattus norvegicus. Description: Reduction in amphetamine-induced locomotor activity in Sprague-Dawley rat striatum at 7.68 umol/kg, sc relative to control. It is filed as functional. The arrangement: scale not given: the % may be the effect or the level left. The procedure, abridged:
as §3

Experiment [15] deals with Rattus norvegicus. Description: Reduction in spontaneous locomotor activity in Sprague-Dawley rat striatum at 7.68 umol/kg, sc relative to control. In kind it is functional. Also noted: scale not given: the % may be the effect or the level left. An outline of the steps: as §2
The test system of experiment [16] is Rattus norvegicus. Nature of the experiment: Reduction in 3,4-dihydroxyphenylacetic acid level in Sprague-Dawley rat striatum at 7.68 umol/kg, sc relative to saline treated control. It is filed as functional. The arrangement: scale not given: the % may be the effect or the level left. The procedure, abridged: as §1
For experiment [17], the system named is Rattus norvegicus. Nature of the experiment: Reduction in amphetamine-induced locomotor activity in Sprague-Dawley rat striatum at 50 umol/kg, sc relative to control. In kind it is functional. Also noted: scale not given: the % may be the effect or the level left. The procedure, abridged:
as §3

The subject of experiment [18] is Rattus norvegicus. Nature of the experiment: Reduction in 3,4-dihydroxyphenylacetic acid level in Sprague-Dawley rat striatum at 6.59 umol/kg, sc relative to saline treated control. The arrangement: scale not given: the % may be the effect or the level left. It is filed as functional. An outline of the steps:
as §4

The subject of experiment [19] is Rattus norvegicus. Description: Reduction in spontaneous locomotor activity in Sprague-Dawley rat striatum at 6.59 umol/kg, sc relative to control. It is filed as functional. The arrangement: scale not given: the % may be the effect or the level left.
For experiment [20], the system named is Rattus norvegicus. Nature of the experiment: Reduction in amphetamine-induced locomotor activity in Sprague-Dawley rat striatum at 1 umol/kg, sc relative to control. It is filed as functional. The arrangement: scale not given: the % may be the effect or the level left. The procedure, abridged:
as §3

In experiment [21] the test system is Rattus norvegicus. Description: Reduction in spontaneous locomotor activity in Sprague-Dawley rat striatum at 1 umol/kg, sc relative to control. It is filed as functional. Also noted: scale not given: the % may be the effect or the level left. An outline of the steps:
as §2

Experiment [22] concerns Rattus norvegicus. Nature of the experiment: Reduction in 3,4-dihydroxyphenylacetic acid level in Sprague-Dawley rat striatum at 1 umol/kg, sc relative to saline treated control. Also noted: scale not given: the % may be the effect or the level left. In kind it is functional. The procedure, abridged:
as §1

In general, Ki refers to the equilibrium dissociation constant of an inhibitor or competing ligand from its target.

T1 sequence (P14416 whole entry): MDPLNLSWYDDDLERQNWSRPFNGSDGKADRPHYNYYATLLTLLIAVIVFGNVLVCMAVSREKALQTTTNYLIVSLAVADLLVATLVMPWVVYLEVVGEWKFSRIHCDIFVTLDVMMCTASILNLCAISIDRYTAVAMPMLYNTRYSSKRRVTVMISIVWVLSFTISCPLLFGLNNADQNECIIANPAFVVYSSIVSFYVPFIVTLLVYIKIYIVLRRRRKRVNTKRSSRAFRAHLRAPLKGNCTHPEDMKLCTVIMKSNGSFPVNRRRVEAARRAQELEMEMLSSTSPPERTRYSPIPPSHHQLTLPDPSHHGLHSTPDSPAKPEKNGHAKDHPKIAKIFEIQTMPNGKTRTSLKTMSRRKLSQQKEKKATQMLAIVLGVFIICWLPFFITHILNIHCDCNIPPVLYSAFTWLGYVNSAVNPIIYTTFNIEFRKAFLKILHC

For the molecule `Cc1cc2c(s1)Nc1ccccc1N=C2N1CCN(C)CC1` [OLANZAPINE], the Activity in [1] worked out at 362%; in experiment [2], 17%; in experiment [3], 6%.

With `CCCN1CCC(c2cccc(S(C)(=O)=O)c2)CC1` [PRIDOPIDINE], the Activity in experiment [4] was found to be 262%; in [6], 265%. The Ki in experiment [5] is 7520 nM; in experiment [7], 17500 nM.

As for `CCCN1CCN(c2cccc(O)c2)CC1`, the Activity in experiment [8] amounted to 261%; in [9], 31%; in [10], 16%. For the same molecule, the Ki in experiment [5] was found to be 69 nM; in experiment [7] it was 721 nM.

`CS(=O)(=O)c1cccc(N2CCN(Cc3ccccc3)CC2)c1`: the results for the Activity in experiment [4], in experiment [11] and in experiment [6] were 17%, 15% and 248%, respectively. In addition, the Ki in experiment [5] is 431 nM; in [7], 1920 nM.

Take `CCCN1CCC[C@@H](c2cccc(O)c2)C1` [PRECLAMOL]: the Activity in experiment [12] is 37%; in experiment [13], 175%.

Turning to `Oc1cccc(C2CCN(Cc3ccccc3)CC2)c1`, the Activity in experiment [8] was determined as 317%; in experiment [9], 85%; in experiment [10], 12%. The Ki in [5] turned out to be 35 nM; in experiment [7] it was 285 nM.

In the case of `O=c1[nH]c2cccc(N3CCN(Cc4cccc(-c5ccccc5)c4)CC3)c2o1` [BIFEPRUNOX], the Activity in experiment [14] came out at 5%; in experiment [15], 7%; in experiment [16] it was 152%.

As for `Oc1cccc(N2CCN(Cc3ccccc3)CC2)c1`, the results for the Activity in experiment [4], in experiment [11] and in experiment [6] were 8%, 10% and 108%, respectively.

Regarding `O=C1CCc2ccc(OCCCCN3CCN(c4cccc(Cl)c4Cl)CC3)cc2N1` [ARIPIPRAZOLE], the Activity in [14] is reported as 9%; in experiment [15], 2%; in experiment [16] it was 150%.

`CCCN1CCC[C@@H](c2cccc(S(C)(=O)=O)c2)C1`: the values for the Activity in experiment [4], in [11] and in experiment [6] were 215%, 37% and 260%, respectively. Besides, the results for the Ki in [5] and in [7] were 755 nM and 3880 nM, respectively.

Take `CS(=O)(=O)c1cccc(C2CCN(Cc3ccccc3)CC2)c1`: the Activity in experiment [8] came out at 310%; in experiment [9] it was 44%; in experiment [17] it was 6%. Further, the figures for the Ki in [5] and in experiment [7] were 392 nM and 841 nM, respectively.

For the molecule `CCCN1CCC(c2cccc(O)c2)CC1`, the figures for the Ki in [5] and in experiment [7] were 349 nM and 2570 nM, respectively.

With `CN1CCc2cccc3c2[C@H]1Cc1ccc(O)c(O)c1-3` [APOMORPHINE], the Activity in [18] was found to be 77%; in experiment [19], 7118%.

`O=C(CCCN1CCC(O)(c2ccc(Cl)cc2)CC1)c1ccc(F)cc1` [HALOPERIDOL]: the values for the Activity in [20], in experiment [21] and in experiment [22] were 1%, 7% and 425%, respectively.

Consider `CCCN1CCN(c2cccc(S(C)(=O)=O)c2)CC1`, for which the Activity in [8] was found to be 310%; in experiment [9] it was 27%; in experiment [10], 6%. The values for the Ki in experiment [5] and in experiment [7] were 664 nM and 1210 nM, respectively.

These data come from ChEMBL document CHEMBL1157594, “Synthesis and evaluation of a set of 4-phenylpiperidines and 4-phenylpiperazines as D2 receptor ligands and the discovery of the dopaminergic stabilizer 4-[3-(methylsulfonyl)phenyl]-1-propylpiperidine (huntexil, pridopidine, ACR16)” (J Med Chem, 2010).
